According to ChEMBL document CHEMBL4014326, “Discovery of an Orally Bioavailable Benzimidazole Diacylglycerol Acyltransferase 1 (DGAT1) Inhibitor That Suppresses Body Weight Gain in Diet-Induced Obese Dogs and Postprandial Triglycerides in Humans” (J Med Chem, 2017):
In brackets after ≈: the same amount, converted by molar mass. Activity calls are given as the source filed them. The rule behind the calls is not given here.

Columns and labels:
[1] = Drug level in dog hepatocytes treated with [3H]-3-(4-(6-(5-(4-Methoxyphenyl)-1,3,4-oxadiazol-2-yl)-1H-benzo[d]imidazol-2-yl)-3,5-dimethylphenyl)-2,2-dimethylpropanoic acid at 12.5 uM after 18 hrs; format: ADME, cell-based, Canis lupus familiaris, Hepatocyte
In short: (§1)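 [3H]-labelled compound (12.5 µM) was incubated for 18 h with rat, dog, monkey or human hepatocytes, and metabolites were profiled.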

[2] = Drug level in human hepatocytes treated with [3H]-3-(4-(6-(5-(4-Methoxyphenyl)-1,3,4-oxadiazol-2-yl)-1H-benzo[d]imidazol-2-yl)-3,5-dimethylphenyl)-2,2-dimethylpropanoic acid at 12.5 uM after 18 hrs; format: ADME, cell-based, Hepatocyte; in short: as §1
[3] = Drug level in monkey hepatocytes treated with [3H]-3-(4-(6-(5-(4-Methoxyphenyl)-1,3,4-oxadiazol-2-yl)-1H-benzo[d]imidazol-2-yl)-3,5-dimethylphenyl)-2,2-dimethylpropanoic acid at 12.5 uM after 18 hrs; format: ADME, cell-based, Macaca mulatta, Hepatocyte; settings: rhesus monkey; in short: as §1
[4] = Drug level in rat hepatocytes treated with [3H]-3-(4-(6-(5-(4-Methoxyphenyl)-1,3,4-oxadiazol-2-yl)-1H-benzo[d]imidazol-2-yl)-3,5-dimethylphenyl)-2,2-dimethylpropanoic acid at 12.5 uM after 18 hrs; format: ADME, cell-based, Hepatocyte; in short: as §1
[5] = AUC (0 to 8 hrs) in Sprague-Dawley rat at 1mg/kg, iv by LC/MS/MS analysis; format: ADME, organism-based; parameters: time < 8 hr, dose 1 mg/kg, route intravenous; settings: in vivo
In short: (§2)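 Male Sprague-Dawley rats, 200-300 g, dosed iv (n = 2) or po (n = 3) as solutions in NMP/PG or PEG400/ETPGS vehicles. Blood was taken from a jugular vein catheter at 0.083 (iv only), 0.25, 0.5, 1, 2, 4, 6 and 8 h into EDTA tubes, and plasma was analysed by LC-MS/MS. Values are means ± SD.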

[6] = biological target: T1, Diacylglycerol O-acyltransferase 1 (Mus musculus, UniProt Q9Z2A7); test: Inhibition of DGTA1 in mouse C2C12 cells assessed as inhibition of triglyceride formation after 2 hrs by LC/MS/MS analysis; format: cell-based
T1 sequence (Q9Z2A7 whole entry): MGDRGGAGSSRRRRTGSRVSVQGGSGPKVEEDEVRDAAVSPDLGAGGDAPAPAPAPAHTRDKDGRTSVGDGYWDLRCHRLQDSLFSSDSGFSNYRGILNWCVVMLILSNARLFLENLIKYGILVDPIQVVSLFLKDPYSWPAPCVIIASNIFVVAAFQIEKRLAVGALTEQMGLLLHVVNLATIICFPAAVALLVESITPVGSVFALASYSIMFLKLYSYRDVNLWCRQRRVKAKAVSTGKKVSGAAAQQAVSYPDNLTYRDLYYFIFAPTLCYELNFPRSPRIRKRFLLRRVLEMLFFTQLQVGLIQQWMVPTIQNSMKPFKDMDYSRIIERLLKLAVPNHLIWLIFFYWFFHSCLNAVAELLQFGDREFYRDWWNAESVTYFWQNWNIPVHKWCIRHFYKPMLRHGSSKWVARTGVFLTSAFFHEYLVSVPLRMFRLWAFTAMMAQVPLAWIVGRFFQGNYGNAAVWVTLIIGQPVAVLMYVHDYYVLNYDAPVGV
In short: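 C2C12 cells were seeded in DMEM with 5 mM glucose and 10% FBS for 18 h at 37 °C. Medium was then replaced with DMEM, 5 mM glucose and 250 µM oleate-BSA plus inhibitor (0.5% DMSO final) for 2 h at 37 °C. Cells were extracted with butanol containing tripalmitolein internal standard and triglyceride was read by LC-MS/MS. An 11-point, 3-fold dose response was run in quadruplicate.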

[7] = Oral bioavailability in Sprague-Dawley rat at 3 mg/kg by LC/MS/MS analysis; format: ADME, organism-based; settings: in vivo; in short: as §2
[8] = Permeability across apical to basolateral side in human Caco2 cells; format: ADME, cell-based; settings: Caco-2, read-out: permeability
In short: (§3)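 Caco-2 monolayer permeability was measured in the A-B and B-A directions, and the efflux ratio was taken as B-A/A-B.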

[9] = Volume of distribution at steady state in Sprague-Dawley rat at 1 mg/kg, iv by LC/MS/MS analysis; format: ADME, organism-based; settings: in vivo, read-out: Vdss; in short: as §2
[10] = Permeability across basolateral to apical side in human Caco2 cells; format: ADME, cell-based; settings: Caco-2, read-out: permeability; in short: as §3
[11] = Clearance in Sprague-Dawley rat at 1 mg/kg, iv by LC/MS/MS analysis; format: ADME, organism-based; settings: in vivo; in short: as §2
[12] = AUC (0 to 8 hrs) in Sprague-Dawley rat at 3 mg/kg, po by LC/MS/MS analysis; format: ADME, organism-based; parameters: dose 3 mg/kg, time < 8 hr, route oral; settings: in vivo; in short: as §2
[13] = Half life in Sprague-Dawley rat at 1 mg/kg, iv by LC/MS/MS analysis; format: ADME, organism-based; settings: in vivo; in short: as §2
[14] = Tmax in Sprague-Dawley rat 3 mg/kg, po by LC/MS/MS analysis; format: ADME, organism-based; settings: in vivo; in short: as §2
[15] = Solubility of the compound at pH 6.8 after 24 hrs; format: physicochemical; settings: buffer
In short: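 Solubility was measured in pH 6.8 buffer after 24 h incubation.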

[16] = Cmax in Sprague-Dawley rat at 3 mg/kg, po by LC/MS/MS analysis; format: ADME, organism-based; parameters: dose 3 mg/kg, route oral; settings: in vivo; in short: as §2
[17] = Ratio of IC50 for DGTA1 in mouse C2C12 cells to IC50 for recombinant human His6-tagged DGAT1; format: cell-based
In short: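 Ratio of the C2C12 cellular IC50 to the enzymatic IC50. Enzyme assay: Sf9 membranes expressing human His6-DGAT1 with 50 µM diolein and 50 µM oleoyl-CoA in 50 mM HEPES pH 7.5, 5 mM MgCl2 and 10% ethanol, 30 min at room temperature. Triolein was read by LC-MS/MS, with a 10-point, 3-fold dose response run in duplicate.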

[18] = system: Canis familiaris; test: Antiobesity activity in high fat diet-fed dog assessed as reduction in body weight gain at 5 mg/kg, po qd administered via gelatin capsule after 21 days relative to vehicle control; parameters: scale not given: the % may be the effect or the level left
[19] = system: Plasma; test: Unbound concentration in dog plasma at 5 mg/kg, po after 24 hrs; format: ADME, organism-based, Canis lupus familiaris; settings: in vivo
[20] = Protein binding in dog plasma at 5 mg/kg, po after 24 hrs; format: ADME, organism-based, Canis lupus familiaris; settings: read-out: PPB (converted)
[21] = Plasma concentration in high fat diet-fed dog at 5 mg/kg, po administered via gelatin capsule after 90 mins
[22] = Plasma concentration in high fat diet-fed dog at 5 mg/kg, po qd administered via gavage measured after twenty-ninth dose; format: ADME, organism-based, Canis lupus familiaris
[23] = AUC (0 to 24 hrs) in dog plasma at 5 mg/kg, po after 24 hrs; format: ADME, organism-based, Canis lupus familiaris; parameters: time < 24 hr, dose 5 mg/kg, route oral
[24] = species: Rattus norvegicus; test: Antiobesity activity in rat assessed as suppression of postprandial triglyceride levels; format: functional
[25] = system: Homo sapiens; test: Antiobesity activity in high fat-fed human assessed as suppression of postprandial plasma triglyceride level compound administered as single oral dose; format: functional
In short: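 Randomized, double-blind, placebo-controlled single ascending dose study in overweight or obese healthy adults aged 18-55. Single oral doses of 5-600 mg (n = 8 per dose) or placebo (n = 12) were given. About 1 h after dosing, subjects ate a ~1000 kcal, 55% fat test meal, and plasma triglycerides were compared against an untreated baseline meal test monitored for 9 h.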

[26] = system: Canis familiaris; test: Antiobesity activity in fasted Beagle dog assessed as postprandial triglyceride AUC in plasma at 1 mg/kg administered via oral gavage prior to 30 mins of […] measured after 4 hrs (reference value: 35400 +/- 8863 mg/dL.min); format: functional, organism-based; parameters: dose 1 mg/kg, time < 4 hr; settings: Canis lupus familiaris
[27] = Oral bioavailability in Sprague-Dawley rat at 5 mg/kg by LC/MS/MS analysis; format: ADME, organism-based; settings: in vivo; in short: as §2
[28] = Tmax in Sprague-Dawley rat 5 mg/kg, po by LC/MS/MS analysis; format: ADME, organism-based; settings: in vivo; in short: as §2
[29] = AUC (0 to 8 hrs) in Sprague-Dawley rat at 5 mg/kg, po by LC/MS/MS analysis; format: ADME, organism-based; parameters: dose 5 mg/kg, time < 8 hr, route oral; settings: in vivo; in short: as §2
[30] = Cmax in Sprague-Dawley rat at 5 mg/kg, po by LC/MS/MS analysis; format: ADME, organism-based; parameters: dose 5 mg/kg, route oral; settings: in vivo; in short: as §2

Cc1cc(CC(C)(C)C(=O)O)cc(C)c1-c1nc2ccc(-c3nnc(-c4ccc(O)cc4)o3)cc2[nH]1
Drug metabolism [1]: Metabolite_Detected
Drug metabolism [2]: Metabolite_Detected
Drug metabolism [3]: Metabolite_Detected
Drug metabolism [4]: Metabolite_Detected

Cc1cc(CC(C)(C)C(=O)O)cc(C)c1-c1nc2ccc(C(=O)Nc3ccc4ccccc4n3)cc2[nH]1
AUC(0-t) at 8 h [5]: 6.11 µM·h
IC50 [6]: 954 nM
bioavailability [7]: 23%
Papp A→B [8]: 3.5 ×10⁻⁶ cm/s
Vd [9]: 0.4 L/kg
Papp B→A [10]: 12.4 ×10⁻⁶ cm/s
clearance [11]: 5.5 mL/min/kg
AUC(0-t) at 8 h [12]: 4.23 µM·h
half-life [13]: 48 min
Tmax [14]: 30 min
solubility at 24 h [15]: 8 µM (≈ 3.94 µg/mL)
Cmax [16]: 1720 nM

Cc1cc(CCC(=O)O)cc(C)c1-c1nc2ccc(C(=O)Nc3ccc(C(C)(C)C)cc3)cc2[nH]1
Ratio IC50 [17]: 10

COc1ccc(-c2nnc(-c3ccc4nc(-c5c(C)cc(CC(C)(C)C(=O)O[C@@H]6O[C@H](C(=O)O)[C@@H](O)[C@H](O)[C@H]6O)cc5C)[nH]c4c3)o2)cc1
Drug metabolism [1]: Metabolite_Detected
Drug metabolism [2]: Metabolite_Detected
Drug metabolism [3]: Metabolite_Detected
Drug metabolism [4]: Metabolite_Detected

COc1ccc(-c2nnc(-c3ccc4nc(-c5c(C)cc(CCC(=O)O)cc5C)[nH]c4c3)o2)cc1
AUC(0-t) at 8 h [5]: 1.69 µM·h
IC50 [6]: 181 nM
bioavailability [7]: 2%
Papp A→B [8]: 1.4 ×10⁻⁶ cm/s
Vd [9]: 0.7 L/kg
Papp B→A [10]: 9.2 ×10⁻⁶ cm/s
clearance [11]: 21 mL/min/kg
AUC(0-t) at 8 h [12]: 0.103 µM·h
half-life [13]: 96 min
Tmax [14]: 30 min
Cmax [16]: 40 nM

COc1ccc(-c2nnc(-c3ccc4nc(-c5c(C)cc(CC(C)(C)C(=O)O)cc5C)[nH]c4c3)o2)cc1.[Na+]
Activity [18]: 11%
Cp(f) [19]: 2 nM
fraction unbound at 24 h [20]: 0.009
concentration at 1.5 h [21]: 738 nM
concentration at 29 days [22]: 930 nM
AUC(0-t) at 24 h [23]: 5.27 µM·h

COc1ccc(-c2nnc(-c3ccc4nc(-c5c(C)cc(CC(C)(C)C(=O)O)cc5C)[nH]c4c3)o2)cc1
Activity [24]: Active
Activity [25]: Dose-dependent effect
Ratio IC50 [17]: 9
AUC [26]: 308000 ng·h/mL

Cc1cc(CCC(=O)O)cc(C)c1-c1nc2ccc(C(=O)Nc3ccc4ccccc4n3)cc2[nH]1
AUC(0-t) at 8 h [5]: 5.23 µM·h
IC50 [6]: 913 nM
Papp A→B [8]: 1.4 ×10⁻⁶ cm/s
Vd [9]: 0.4 L/kg
Papp B→A [10]: 14.1 ×10⁻⁶ cm/s
clearance [11]: 6.9 mL/min/kg
bioavailability [27]: 2%
Tmax [28]: 24 min
AUC(0-t) at 8 h [29]: 0.405 µM·h
half-life [13]: 102 min
Cmax [30]: 333 nM
